Experimental data as given in ChEMBL document CHEMBL6115033, “Discovery of a Pyrazolopyridinone-Based MYC Inhibitor That Selectively Engages Intracellular c-MYC and Disrupts MYC-MAX Heterodimerization” (J Med Chem, 2025).
The source made the active and inactive calls. No cut-off for these calls is given here.

How the values were obtained:
[1] = target: T1, c-Myc/c-Max (Homo sapiens) (UniProt P01106+P61244); assay: Disruption of MYC-MAX heterodimerization in human MDA-MB-468 cells incubated for 12 hrs; assay type: cell-based
Method in brief: (§1)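 Cells were given 25 µM or DMSO for 0, 3, 5 and 12 h. Cytoplasmic and nuclear lysate fractions were pooled. 2 mg protein was immunoprecipitated with MYC antibody overnight, then protein A/G beads for 4 h at 4 °C. Bound MAX was detected by western blot and quantified relative to MYC; MAX input was also measured.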

[2] = target: T1, c-Myc/c-Max (Homo sapiens); assay: Disruption of MYC-MAX interaction in human MDA-MB-468 cells at 25 uM incubated for 3 to 12 hrs by Western blot analysis; assay type: cell-based; details: time 3-12 hrs; method in brief: as §1
[3] = Induction of apoptosis in human P493-6 cells assessed as late apoptotic cells at 50 uM incubated for 24 hrs by Annexin V/PI staining based flow cytometry analysis (reference value: 6.52 %); assay type: functional
MDA-MB-468 [4] = assay: Downregulation of MYC level in human MDA-MB-468 cells incubated for 24 hrs by Western blot analysis; assay type: functional, cell-based; details: dose <= 50.0 µM
Method in brief: (§2)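 Cells (300,000/well) were plated 24 h, then exposed to graded concentrations or DMSO for 24 h. Laemmli lysates were run on 4–20% SDS-PAGE and immunoblotted for MYC. Levels were normalized to actin. Mean ± SD, n = 2, one-way ANOVA with Dunnett.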

P493-6 [5] = assay: Downregulation of MYC level in human P493-6 cells incubated for 24 hrs by Western blot analysis; assay type: functional, cell-based; details: dose <= 50.0 µM; method in brief: as §2
MDA-MB-468 [6] = assay: Downregulation of CDC25C mRNA expression in human MDA-MB-468 cells at 25 uM incubated for 12 hrs by qRT-PCR analysis; assay type: functional, cell-based
Method in brief: (§3)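 Cells (500,000/well) were cultured with or without 25 µM for the indicated time. Total RNA was extracted with TRIzol and reverse-transcribed. qPCR used SYBR green with target-gene primers, reported as ΔΔCT.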

[7] = Induction of apoptosis in human P493-6 cells assessed as early apoptotic cells at 25 uM incubated for 24 hrs by Annexin V/PI staining based flow cytometry analysis (reference value: 2.52 %); assay type: functional
[8] = Selectivity index, ratio of IC50 for antiproliferative activity against tetracycline-treated human P493-6 cells expressing MYC assessed as inhibition of cell proliferation to IC50 for antiproliferative activity against human P493-6 cells expressing MYC assessed as inhibition of cell proliferation; assay type: functional
Method in brief: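 MYC-off P493-6 cells obtained by 72 h pretreatment with 0.1 µg/mL tetracycline and compared with untreated MYC-high cells. Cells seeded at 3000 per 100 uL, held overnight at 37 °C, then treated at 0.14–100 uM final for 96 h. Viability read by CellTiter-Glo luminescence. IC50 values determined in both states and compared as a selectivity index.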

MDA-MB-468 [9] = assay: Downregulation of CCNA2 mRNA expression in human MDA-MB-468 cells at 25 uM incubated for 12 hrs by qRT-PCR analysis; assay type: functional, cell-based; method in brief: as §3
[10] = target: Myc proto-oncogene protein (Homo sapiens) (UniProt P01106); assay: Binding affinity to MYC in human P493-6 cells assessed as thermal stabilization by measuring melting temperature at 25 uM measured for 2 hrs by CETSA analysis
[11] = target: Myc proto-oncogene protein (Homo sapiens) (UniProt P01106); assay: Binding affinity to MYC in human P493-6 cells assessed as induction of destabilization at 10 to 50 uM measured for 2 hr by CETSA analysis; assay type: cell-based; details: DESTABILISER, dose 10-50 µM
MDA-MB-468 [12] = assay: Downregulation of CDK1 mRNA expression in human MDA-MB-468 cells at 25 uM incubated for 12 hrs by qRT-PCR analysis; assay type: functional, cell-based; method in brief: as §3
MDA-MB-468 [13] = assay: Induction of apoptosis in human MDA-MB-468 cells assessed as effect on PARP level at 50 uM incubated for 24 hrs
MDA-MB-468 [14] = assay: Downregulation of E2F2 mRNA expression in human MDA-MB-468 cells at 25 uM incubated for 12 hrs by qRT-PCR analysis; assay type: functional, cell-based; method in brief: as §3
MDA-MB-468 [15] = assay: Induction of apoptosis in human MDA-MB-468 cells assessed as effect on caspase-3 level at 50 uM incubated for 24 hrs
MDA-MB-468 [16] = assay: Induction of apoptosis in human MDA-MB-468 cells assessed as effect on cleaved PARP level at 50 uM incubated for 24 hrs
MDA-MB-468 [17] = assay: Downregulation of CCNA2 mRNA expression in human MDA-MB-468 cells at 25 uM incubated at 48 hrs by qRT-PCR analysis; assay type: functional, cell-based; method in brief: as §3
P493-6 [18] = assay: Downregulation of E2F1 mRNA expression in human P493-6 cells at 25 uM incubated for 12 hrs by qRT-PCR analysis; assay type: functional, cell-based; method in brief: as §3
P493-6 [19] = assay: Induction of apoptosis in human P493-6 cells assessed as effect on caspase-3 level at 50 uM incubated for 24 hrs
MDA-MB-468 [20] = assay: Downregulation of SKP2 mRNA expression in human MDA-MB-468 cells at 25 uM incubated for 12 hrs by qRT-PCR analysis; assay type: functional, cell-based; method in brief: as §3
MDA-MB-468 [21] = assay: Downregulation of CDC25A mRNA expression in human MDA-MB-468 cells at 25 uM incubated at 48 hrs by qRT-PCR analysis; assay type: functional, cell-based; method in brief: as §3
P493-6 [22] = assay: Induction of apoptosis in human P493-6 cells assessed as effect on cleaved PARP level at 50 uM incubated for 24 hrs
P493-6 [23] = assay: Antiproliferative activity against tetracycline-treated human P493-6 cells expressing MYC assessed as inhibition of cell proliferation at 25 uM incubated for 96 hrs by cell titer glo assay; assay type: functional, cell-based
Method in brief: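 P493-6 cells, either untreated (high MYC) or MYC-off after 0.1 µg/mL tetracycline for 72 h, were exposed to 25 µM for 96 h. Read-out was % survival by CellTiter-Glo luminescence. Mean ± SD, n = 6, unpaired t-test.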

[24] = Induction of apoptosis in human P493-6 cells assessed as necrotic cells at 25 uM incubated for 24 hrs by Annexin V/PI staining based flow cytometry analysis (reference value: 0.11 %); assay type: functional
MDA-MB-468 [25] = assay: Downregulation of CDK2 mRNA expression in human MDA-MB-468 cells at 25 uM incubated at 48 hrs by qRT-PCR analysis; assay type: functional, cell-based; method in brief: as §3
[26] = Toxicity in mouse implanted with human MDA-MB-468 cells assessed as change in body weight at 10 mg/kg, po; assay type: organism-based; details: in vivo
MCF7 = assay: Antiproliferative activity against human MCF7 cells assessed as cell viability incubated for 96 hrs by MTT assay; assay type: functional, cell-based; details: MCF7, 96 h
Method in brief: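 Adherent cells (2000/well) attached overnight, then exposed to compounds at 0.14–100 µM for 96 h in DMEM with 10% FBS. MTT at 0.5 mg/mL for 4 h in the dark, formazan dissolved in DMSO, absorbance at 570 nm. Compounds were freshly prepared in DMSO, with DMSO below 1%.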

Myc proto-oncogene protein (Homo sapiens), sequence (P01106 whole entry): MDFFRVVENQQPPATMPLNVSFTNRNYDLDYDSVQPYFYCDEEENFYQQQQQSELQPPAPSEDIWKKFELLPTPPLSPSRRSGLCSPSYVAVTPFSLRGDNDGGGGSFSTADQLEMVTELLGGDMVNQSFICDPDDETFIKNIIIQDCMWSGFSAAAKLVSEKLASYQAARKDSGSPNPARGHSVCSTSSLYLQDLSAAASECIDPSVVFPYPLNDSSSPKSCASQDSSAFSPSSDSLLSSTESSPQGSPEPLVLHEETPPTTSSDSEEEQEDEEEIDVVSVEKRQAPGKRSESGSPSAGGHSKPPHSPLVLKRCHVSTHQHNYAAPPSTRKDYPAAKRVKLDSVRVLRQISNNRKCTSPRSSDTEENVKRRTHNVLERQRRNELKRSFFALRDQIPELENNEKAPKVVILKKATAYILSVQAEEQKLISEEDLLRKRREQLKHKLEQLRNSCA
T1 sequence (P01106 whole entry): as above
T1 sequence (P61244 2-160 partner limits assumed): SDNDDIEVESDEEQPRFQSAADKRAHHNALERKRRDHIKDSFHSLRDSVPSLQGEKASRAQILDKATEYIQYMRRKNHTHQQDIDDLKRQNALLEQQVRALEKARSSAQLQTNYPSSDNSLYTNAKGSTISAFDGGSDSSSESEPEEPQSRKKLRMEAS

In the case of `N#Cc1cc2c(-c3ccc(Cl)cc3)nn(-c3ccccc3)c2[nH]c1=O`, the Activity [1] is reported as “Active”, the Activity [2] is reported as “Active” and the Activity [3] is reported as 17.6%. For the same compound, the Activity (MDA-MB-468 [4]) was “Dose-dependent-effect”, the Activity (P493-6 [5]) was “Dose-dependent-effect” and the Activity (MDA-MB-468 [6]) was “Active”. The Activity [7] was 3.1%, the “Ratio IC50” value [8] was 3.9 and the Activity (MDA-MB-468 [9]) was “Active”. The Tm [10] was 35 °C, the Activity [11] was “Active” and the Activity (MDA-MB-468 [12]) was “Active”. For the same compound, the Activity (MDA-MB-468 [13]) was “Active”, the Activity (MDA-MB-468 [14]) was “Active” and the Activity (MDA-MB-468 [15]) was “Active”. For the same compound, the Activity (MDA-MB-468 [16]) was “Active”, the Activity (MDA-MB-468 [17]) was “Active” and the Activity (P493-6 [18]) was “Active”. The Activity (P493-6 [19]) was “Active”, the Activity (MDA-MB-468 [20]) was “Active” and the Activity (MDA-MB-468 [21]) was “Active”. The Activity (P493-6 [22]) was “Active”, the Activity (P493-6 [23]) was “Active” and the Activity [24] was 0.095%. The Activity (MDA-MB-468 [25]) was “Active”, the Activity [26] was “Non-toxic” and the IC50 (MCF7) was 39.4 µM.
